Vif imaging: HIV Vif self-association inhibitors, primary screen, imaging, HEK293T, single point; 340,000 compounds, 0.35% hits; HEK293T cells, Vif self-association by quenched fluorescence, 24 h; inhibition, % at 7.49 µM; in the data active means inhibition above about 50%, passing the limit was not always enough; inconclusive means no clear call, values can overlap the other calls; inactive means below about 31%
HIV Env fusion: inhibitors of HIV-1 Env-driven cell-cell fusion, primary screen, HeLa-JRFL effector, CEM21 target cells, luciferase; AID 651610, 2012; inhibition, % at 12.3 µM; 360,000 compounds, 1.1% hits;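 active means mean replicate inhibition score of at least 50 and every replicate individually at or above 50; inconclusive means only one of the two criteria met; inactive means mean below 50 and not all replicates reaching 50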;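 further: 0% = plate neutral controls and 100% = maraviroc near 300 nM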
miR122 inh: miR-122 Renilla sensor signal increase in Huh7, primary screen, miR-122 inhibitor project, cell-based, single point, plate reader | AID 602342, 2012 | Huh7 miR-122 Renilla luciferase sensor, 48 h; neutral wells = 0, positive control = 100 | activation (reporter increase), % at 12.5 µM | 340,000 compounds, 0.3% hits;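 active means mean replicate activation score at least 90 and every replicate individually at or above 90; inconclusive means only one of the two criteria met; inactive means neither criterion met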;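 further: higher luciferase means less miR-122 activity so hits act as miR-122 inhibitors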
S100A4 MyoIIA: inhibitors of S100A4-myosin IIA peptide binding, primary screen, biochemical, fluorescence polarization, TAMRA-MyoIIA peptide. Protein S100-A4 (Homo sapiens), P26447. inhibition, % at 10.7 µM. 360,000 compounds, 0.14% hits;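 active means mean inhibition of at least 70% across replicates, with every replicate also reaching that level; inconclusive means mean inhibition reaches 70% but some replicates fall short; inactive means mean inhibition below 70%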
Target sequence (P26447 whole entry, looked up): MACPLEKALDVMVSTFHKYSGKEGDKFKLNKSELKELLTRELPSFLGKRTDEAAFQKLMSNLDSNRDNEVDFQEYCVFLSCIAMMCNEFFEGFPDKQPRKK
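assay system = human S100A4 monomer with TAMRA-labelled myosin IIA peptide | also added = labelled myosin peptide probe, 5 nM | incubation = 5 min between mix addition and reading | control set = DMSO and TFP controls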
Ecoli rRNA inh: reduced GFP signal of wild-type E. coli, primary screen, bacterial rRNA inhibitor project, GFP/RFP fluorescence, OD600, single point. E. coli WT GFP vs humanized-ribosome RFP mutants, 24 h; stronger effect = lower value; DMSO median 0, no signal -100. GFP signal change (wild-type ribosome), % (no concentration beside the values). 350,000 compounds, 1.6% hits. AID 720706, 2013;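 active means significant combined selectivity score with lowered wild-type GFP, culture density cut under 30%, mutant RFP and density less affected; inactive means any of these conditions unmet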
FN deposition inh: inhibitors of fibronectin matrix deposition, primary screen, AH1F cells, Alexa488-fibronectin fluorescence, plate reader; inhibition, % at 12.6 µM; AID 743247, 2014; AH1F fibroblasts, overnight; 350,000 compounds, 0.086% hits;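 active means mean inhibition across replicates of 30% or more, regardless of how many single replicates reach that level; inconclusive means mean under 30% yet at least half of replicates reach 30%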;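 further: positive control wells lacked labelled fibronectin entirely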
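Measured by – fluorescence 485/525 nm · System – AH1F fibroblast monolayer, labelled fibronectin deposition · Amount – 10000 cells per well · Buffer or medium – serum-reduced DMEM (2% serum) · Doses – single dose, pinned · Also added – fluorescent fibronectin at 24 nM final · Schedule – 1 h cell attachment, overnight exposure to compound and label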
Active calls of the source: *; ? = inconclusive; · = not tested or not shown; [ ] = dose if it differs, or a comment. This is a sample that favours compounds with a hit; in the whole collection about 2.6% have one here.

SMILES | Vif imaging | HIV Env fusion | miR122 inh | S100A4 MyoIIA | Ecoli rRNA inh | FN deposition inh
Cc1onc(-c2c(F)cccc2Cl)c1C(=O)OCC(=O)NC(c1ccccc1)c1ccccc1 | 2.4 | 93.5* | -0.9 | · | · | ·
Cc1ccccc1CN1CCc2c(OCC(=O)N3CCCCC3)cccc2C1=O | 16.0 | 4.0 | · | -2.8 | -25.3* | 7.1
O=C(c1cc(Cl)c(=O)n(Cc2ccccc2)c1)N1CCOCC1 | 62.1* | -8.3 | 1.3 | · | · | 1.9
CCOc1cc(/C=C(\C#N)C(=O)Nc2cccc(C(=O)O)c2)cc(Br)c1OC(=O)c1ccc(OC)cc1 | -3.7 | 3.6 | 6.7 | -26.9 | -33.3* | -3.2
CCCC#Cc1ccc2c(c1)[C@H]1[C@H](CCN1S(=O)(=O)c1ccc(F)cc1)[C@H](CO)N2C | · | · | 6.0[16.7 µM] | -8.0 | -4.4 | -4.2
COc1cc(NC2c3ncccc3C(=O)N2Cc2ccco2)cc(OC)c1 (stereo unspecified) | 15.5 | 60.0* | -5.5 | -8.3 | 5.1 | ·
Cc1ccc2c(c1)c1c3n2CCN(CC(N)=O)C3CCC1 (stereo unspecified) | 18.0 | 81.0* | · | -1.2 | -8.7 | 14.8
O=[N+]([O-])c1ccc(Cc2ccc([N+](=O)[O-])cc2)cc1 | 6.6 | -9.9 | -9.2 | -10.6 | 1.5 | 6.5
C[C@@H]1CN([C@H](C)CO)C(=O)c2cc(NS(=O)(=O)c3ccc(F)cc3)ccc2O[C@@H](C)CCCCO[C@H]1CN(C)S(=O)(=O)c1cccs1 | · | -90.4[16.7 µM] | -7.5[16.7 µM] | 61.4 | 5.4 | 2.3
C[C@H](CO)N1C[C@H](C)[C@@H](CN(C)Cc2ccncc2)Oc2ccc(NC(=O)Cc3ccccc3)cc2C1=O | · | 11.5[16.7 µM] | -1.0[16.7 µM] | -5.4 | -0.7 | ·
Clc1ccc2nc(N3CCCCC3)sc2c1 | · | · | · | 21.2 | -9.6 | -7.0
COc1cccc(CN2CC(C(=O)N(C)Cc3ccc(C)cc3)CCC2=O)c1 (stereo unspecified) | -23.5 | 58.2* | -5.2 | -1.9 | -3.8 | -2.4
Cc1ccccc1NS(=O)(=O)c1cc(C(=O)NCc2ccco2)ccc1C | 3.1 | -57.1 | 70.8 | · | · | 5.3
CC(=O)N1CCC(=NNC(=O)c2cc3ccccc3cc2O)CC1 | 50.5* | -7.6 | -10.3 | -10.3 | 18.6 | 0.3
Cc1ccc2c(c1)C1CN(C)CCC1N2S(=O)(=O)c1ccc(C#N)cc1 (stereo unspecified) | 55.5* | -0.3 | -5.6 | -4.3 | · | 15.3
C[C@@H]1CN([C@@H](C)CO)C(=O)Cc2cc(NC(=O)NC3CCCCC3)ccc2O[C@H]1CN(C)C(=O)Nc1cccc2ccccc12 | · | 10.8[16.7 µM] | -2.3[16.7 µM] | -7.3 | -0.7 | ·
O=c1c(Cl)c(N2CCCCC2)cnn1-c1nc2ccccc2[nH]1 | 1.6 | -38.9 | -1.5 | · | · | 10.8
COc1ccc(C2SCC(=O)N2CC23CC4CC(CC(C4)C2)C3)cc1 (stereo unspecified) | -8.1 | · | -5.0 | -1.3 | -24.9* | ·
CCCNC(=O)C[C@@H]1C[C@H]2c3cc(NC(=O)Cc4ccncc4)ccc3O[C@H]2[C@@H](CO)O1 | · | 93.3*[16.7 µM] | 0.2[16.7 µM] | · | 0.6 | -12.7
C[C@@H]1CN([C@H](C)CO)C(=O)Cc2cc(NC(=O)C3CCCCC3)ccc2O[C@@H]1CN(C)S(=O)(=O)c1ccccc1 | · | · | -9.4[16.7 µM] | -1.3 | -2.6 | ·
O=C(NC1CCCC1)N[C@@H]1CC[C@H](CC(=O)N2CCOCC2)O[C@@H]1CO | · | -8.9[16.7 µM] | 0.0[16.7 µM] | 13.6 | 1.7 | ·
